How the values were obtained:
Rattus norvegicus [1] = test: Antiinflammatory activity in albino rat assessed as inhibition of carrageenan-induced paw edema at 100 mg/kg, po administered 30 mins prior to challenge measured after 1 hr relative to untreated control; type: functional
Summary of the method: (§1)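 Adult male albino rats (120–140 g), groups of four, fasted 24 h with water allowed. Test compound suspended in 0.5% w/v CMC in water, given orally at 100 mg/kg; controls received CMC alone. After 30 min, 0.1 mL of 1% carrageenan in saline injected subplantar into right hind paw, saline into left. Paw thickness measured by caliper; % inhibition = [(VR−VL)control − (VR−VL)treated]/(VR−VL)control ×100; one-way ANOVA versus control.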

Rattus norvegicus [2] = test: Gastric toxicity in albino rat assessed as ulcer index at 100 mg/kg, po after 5 hrs; type: organism-based; parameters: dose 100 mg/kg, route oral; settings: in vivo
Summary of the method: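 Rats dosed orally at 100 mg/kg in 0.5% CMC (n = 4). Stomach lesions counted and graded by area: level I <1 mm², II 1–3 mm², III >3 mm². Ulcer index = 1×(level I count) + 2×(level II) + 3×(level III). Mean ± SEM; one-way ANOVA versus control.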

Rattus norvegicus [3] = test: Antiinflammatory activity in albino rat assessed as inhibition of carrageenan-induced paw edema at 100 mg/kg, po administered 30 mins prior to challenge measured after 2 hrs relative to untreated control; type: functional; summary of the method: as §1
Rattus norvegicus [4] = test: Antiinflammatory activity in albino rat assessed as inhibition of carrageenan-induced paw edema at 100 mg/kg, po administered 30 mins prior to challenge measured after 5 hrs relative to untreated control; type: functional; summary of the method: as §1
Rattus norvegicus [5] = test: Antiinflammatory activity in albino rat assessed as inhibition of carrageenan-induced paw edema at 100 mg/kg, po administered 30 mins prior to challenge measured after 4 hrs relative to untreated control; type: functional; summary of the method: as §1
Rattus norvegicus [6] = test: Antiinflammatory activity in albino rat assessed as inhibition of carrageenan-induced paw edema at 100 mg/kg, po administered 30 mins prior to challenge measured after 3 hrs relative to untreated control; type: functional; summary of the method: as §1
[7] = Induction of nitric oxide release at 0.1 mM after 5 hrs in phosphate buffer at pH 7.4 by Griess assay; type: physicochemical; settings: pH 7.4, 5 h, 100 µM
Summary of the method: (§2)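 Compound at a final 10^-4 M with 0.5 mM N-acetylcysteine in phosphate buffer pH 7.4 at 37 °C. Reaction mixture treated with Griess reagent (sulfanilamide, N-naphthylethylenediamine, phosphoric acid), 10 min at room temperature, absorbance read at 546 nm. Sodium nitrite standards (10–80 nmol/mL) used for calibration. NO reported as mol/mol, n = 4 reaction mixtures.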

[8] = Induction of nitric oxide release at 0.1 mM after 6 hrs in phosphate buffer at pH 7.4 by Griess assay; type: physicochemical; settings: pH 7.4, 6 h, 100 µM; summary of the method: as §2
[9] = Induction of nitric oxide release at 0.1 mM after 3 hrs in phosphate buffer at pH 7.4 by Griess assay; type: physicochemical; settings: pH 7.4, 3 h, 100 µM; summary of the method: as §2
[10] = Induction of nitric oxide release at 0.1 mM after 1 hr in phosphate buffer at pH 7.4 by Griess assay; type: physicochemical; settings: pH 7.4, 1 h, 100 µM; summary of the method: as §2
[11] = Induction of nitric oxide release at 0.1 mM in 0.1 N HCl buffer at pH 1.0 by Griess assay; type: physicochemical; settings: pH 1, 100 µM
Summary of the method: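 Griess procedure as at neutral pH, but in 0.1 N HCl pH 1 in place of phosphate buffer. Compound at a final 10^-4 M with N-acetylcysteine, 37 °C. Absorbance read at 546 nm against sodium nitrite standards (10–80 nmol/mL). Release expressed relative to a theoretical 1 mol NO/mol compound.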

[12] = Induction of nitric oxide release at 0.1 mM after 4 hrs in phosphate buffer at pH 7.4 by Griess assay; type: physicochemical; settings: pH 7.4, 4 h, 100 µM; summary of the method: as §2
[13] = Induction of nitric oxide release at 0.1 mM after 2 hrs in phosphate buffer at pH 7.4 by Griess assay; type: physicochemical; settings: pH 7.4, 2 h, 100 µM; summary of the method: as §2
Rattus norvegicus [14] = test: Antiinflammatory activity in albino rat assessed as inhibition of carrageenan-induced paw edema at 100 mg/kg, po administered 30 mins prior to challenge measured after 3 hrs relative to indomethacin; type: functional; parameters: scale not given: the % may be the effect or the level left
Summary of the method: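 Carrageenan paw edema in male albino rats (120–140 g, n = 4, fasted 24 h), compound 100 mg/kg po in 0.5% CMC 30 min before subplantar 1% carrageenan (0.1 mL). Percent edema inhibition at the stated hour from right minus left paw thickness versus the CMC control, then expressed as a percentage of the indomethacin (100 mg/kg) response at the same time.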

| Activity [7] [mol/mol] | Activity [8] [mol/mol] | Activity [9] [mol/mol] | Activity [10] [mol/mol] | Activity [11] | Activity [12] [mol/mol] | Activity [13] [mol/mol] | Structure (SMILES) | inhibition in vivo at 100 mg/kg (Rattus norvegicus [1]) [%] | UI (Rattus norvegicus [2]) | inhibition in vivo at 100 mg/kg (Rattus norvegicus [3]) [%] | inhibition in vivo at 100 mg/kg (Rattus norvegicus [4]) [%] | inhibition in vivo at 100 mg/kg (Rattus norvegicus [5]) [%] | inhibition in vivo at 100 mg/kg (Rattus norvegicus [6]) [%] | Activity (Rattus norvegicus [14]) [%] |
| --- | --- | --- | --- | --- | --- | --- | --- | --- | --- | --- | --- | --- | --- | --- |
|  |  |  |  |  |  |  | COc1ccc(/C=C/C(=O)c2ccc(NC(=O)COc3ccc(C(C)=O)cc3)cc2)cc1 | 28 | 6 | 35 | 30 | 33 | 42 |  |
|  |  |  |  |  |  |  | CC(=O)c1ccc(OCC(=O)Nc2ccc(C(=O)/C=C/c3ccco3)cc2)cc1 | 28 | 5 | 32 | 36 | 39 | 45 |  |
| 0.16 | 0.15 | 0.14 | 0.11 | Not Active | 0.3 | 0.12 | COc1ccc(/C=C/C(=O)c2ccc(NC(=O)COc3ccc(/C(C)=N\O)cc3)cc2)cc1 | 33 | 5 | 41 | 37 | 42 | 46 | 59 |
| 0.37 | 0.36 | 0.22 | 0.13 | Not Active | 0.41 | 0.19 | C/C(=N/O)c1ccc(OCC(=O)Nc2ccc(C(=O)/C=C/c3ccc(Cl)cc3)cc2)cc1 | 39 | 2.2 | 54 | 49 | 55 | 66 | 85 |
|  |  |  |  |  |  |  | COc1ccc(/C=C/C(=O)c2ccc(NC(=O)CBr)cc2)cc1 | 37 | 28 | 42 | 34 | 41 | 46 |  |
|  |  |  |  |  |  |  | COc1ccc(/C=C/C(=O)c2ccc(N)cc2)cc1 | 42 | 22.5 | 48 | 40 | 48 | 51 |  |
| 0.15 | 0.12 | 0.4 | 0.1 | Not Active | 0.28 | 0.14 | CC(O[N+](=O)[O-])C(=O)Nc1ccc(C(=O)/C=C/c2ccc3c(c2)OCO3)cc1 (centres undefined) | 45 | 4 | 40 | 53 | 54 | 59 | 77 |
|  |  |  |  |  |  |  | O=C(CBr)Nc1ccc(C(=O)/C=C/c2ccc3c(c2)OCO3)cc1 | 40 | 24 | 45 | 46 | 48 | 53 |  |
| 0.63 | 0.59 | 0.37 | 0.15 | Not Active | 0.59 | 0.28 | O=C(CO[N+](=O)[O-])Nc1ccc(C(=O)/C=C/c2ccco2)cc1 | 34 | 7 | 36 | 39 | 40 | 48 | 61 |
|  |  |  |  |  |  |  | O=C(CBr)Nc1ccc(C(=O)/C=C/c2ccco2)cc1 | 30 | 25.8 | 37 | 25 | 33 | 41 |  |
|  |  |  |  |  |  |  | Nc1ccc(C(=O)/C=C/c2ccco2)cc1 | 33 | 29 | 38 | 30 | 33 | 42 |  |
| 0.15 | 0.14 | 0.37 | 0.11 | Not Active | 0.17 | 0.12 | COc1ccc(/C=C/C(=O)c2ccc(NC(=O)C(C)O[N+](=O)[O-])cc2)cc1 (centres undefined) | 43 | 8 | 46 | 35 | 43 | 50 | 65 |
|  |  |  |  |  |  |  | Nc1ccc(C(=O)/C=C/c2ccc(Cl)cc2)cc1 | 41 | 18 | 50 | 54 | 58 | 60 |  |
| 0.68 | 0.59 | 0.48 | 0.27 | Not Active | 0.66 | 0.31 | COc1ccc(/C=C/C(=O)c2ccc(NC(=O)CO[N+](=O)[O-])cc2)cc1 | 33 | 5.8 | 49 | 46 | 51 | 53 | 69 |
|  |  |  |  |  |  |  | CC(Br)C(=O)Nc1ccc(C(=O)/C=C/c2ccc3c(c2)OCO3)cc1 (centres undefined) | 37 | 18 | 43 | 50 | 53 | 56 |  |
|  |  |  |  |  |  |  | CC(=O)c1ccc(OCC(=O)Nc2ccc(C(=O)/C=C/c3ccc(Cl)cc3)cc2)cc1 | 43 | 8.1 | 52 | 55 | 58 | 61 |  |
|  |  |  |  |  |  |  | [O-][n+]1onc(-c2ccccc2)c1CO |  | 1.5 |  |  |  |  |  |
|  |  |  |  |  |  |  | CC(Br)C(=O)Nc1ccc(C(=O)/C=C/c2ccco2)cc1 (centres undefined) | 30 | 25.3 | 37 | 34 | 36 | 42 |  |
|  |  |  |  |  |  |  | COc1ccc(/C=C/C(=O)c2ccc(NC(=O)C(C)Br)cc2)cc1 (centres undefined) | 39 | 30.1 | 40 | 31 | 38 | 40 |  |
|  |  |  |  |  |  |  | Nc1ccc(C(=O)/C=C/c2ccc3c(c2)OCO3)cc1 | 32 | 20 | 44 | 47 | 50 | 55 |  |
|  |  |  |  |  |  |  | CC(Br)C(=O)Nc1ccc(C(=O)/C=C/c2ccc(Cl)cc2)cc1 (centres undefined) | 39 | 16.7 | 45 | 50 | 54 | 59 |  |

— ChEMBL document CHEMBL1926598, “Synthesis, anti-inflammatory activity and ulcerogenic liability of novel nitric oxide donating/chalcone hybrids” (Bioorg Med Chem, 2012)
